Published values from different studies.
Compare with care: the assays were run in different laboratories.
Target: Mitogen-activated protein kinase 3 (MAPK3, Homo sapiens, UniProt P27361)

SMILES	effect on	mode	technique	cell line	concentration	endpoint	value
CC(C)(O)[C@H]1CC[C@H](Nc2ccc3ncc(-c4cccc(C(F)(F)F)c4)n3n2)CC1	enzyme activity	inhibitor			1 µM	remaining activity	94%
CNc1cccc2cc(C(=O)Nc3ccc(C(=O)O)cc3)c(=O)[nH]c12	enzyme activity	inhibitor			10 µM	inhibition	1.9%
CC(C)(C)C(=O)c1sc(NC2CCCCC2)nc1N	enzyme activity	inhibitor			10 µM	remaining activity	73%
C[C@H](c1ccc(F)cc1)N(Cc1cccc(C(=O)O)c1)C(=O)c1cnc2ccccc2c1	cell-free assay		competition with immobilised ligand		1 µM	remaining binding	100%
Cn1c(=O)n(-c2ccc(C(C)(C)C#N)cc2)c2c3cc(-c4cnc5ccccc5c4)ccc3ncc21	enzyme activity	inhibitor			10 µM	remaining activity	106%
CNC(=O)c1cc(Oc2ccc(NC(=O)Nc3ccc(Cl)c(C(F)(F)F)c3)cc2)ccn1	cell-free assay				0.5 µM	remaining signal	105%
COc1cc(Nc2cnc(C#N)c(O[C@H](C)CN(C)C)n2)ncc1-c1cnn(C)c1	enzyme activity	inhibitor	radiometric		1 µM	remaining activity	96%
Cc1cc(C)c(-n2ccn3nc(-c4cccnc4)cc23)cc1NC(=O)c1cc(C#N)cc(S(F)(F)(F)(F)F)c1	cell-free assay		competition with immobilised ligand		0.1 µM	remaining binding	95.2%
CCN1CCN(Cc2ccc(NC(=O)c3ccc(C)c(/C=C/c4cnc5[nH]ccc5c4OC)c3)cc2C(F)(F)F)CC1	target engagement in cells	inhibitor	chemoproteomics	A-375	0.5 µM	inhibition	-18.7%
COc1ccc(COc2ccc(Cc3cnc(N)nc3N)cc2OC)cc1	cell-free assay				0.5 µM	remaining signal	99.1%
CCC1(CC)NC(=O)c2c(c3ccc(Cl)c(Cl)c3n2C)C1C#N (stereo not shown)	thermal stability		DSF		10 µM	ΔTm	0 °C
CN(c1ccnc(CNc2nc(Nc3ccc4c(c3)CC(=O)N4)ncc2C(F)(F)F)n1)S(C)(=O)=O	cell-free assay		competition with immobilised ligand		1 µM	remaining binding	96%
N#CC1c2c([nH]c3c(Cl)c(Cl)ccc23)C(=O)NC12CCCCC2 (racemic)	thermal stability		DSF		10 µM	ΔTm	0.1 °C
Cc1c[nH]c2nccc(Oc3c(F)cc(Nc4cc(Cl)nc(N)n4)cc3F)c12	cell-free assay		competition with immobilised ligand		0.1 µM	remaining binding	90%
FC(F)c1nc2ccccc2n1-c1nc(N2CCOCC2)nc(N2CCOCC2)n1	enzyme activity	inhibitor			10 µM	remaining activity	106%
O=C(NC[C@@H]1[C@H]2CN(C(=O)OCc3cc(C(F)(F)F)cc(C(F)(F)F)c3)C[C@@H]12)c1ccc2[nH]nnc2c1	cell-free assay		competition with immobilised ligand		1 µM	remaining binding	100%
Cn1c2c(c3ccc(Cl)c(Cl)c31)C(C#N)C1(CCOCC1)NC2=O (stereo not shown)	thermal stability		DSF		10 µM	ΔTm	0.1 °C

SMILES	effect on	mode	technique	cell line	concentration	endpoint	value
CC(C)(C)c1nc(-c2cccc(NS(=O)(=O)c3c(F)cccc3F)c2F)c(-c2ccnc(N)n2)s1	enzyme activity	inhibitor	radiometric		1 µM	remaining activity	92%
Cc1ccc(NC(=O)c2ccc(CN3CCN(C)CC3)cc2)cc1Nc1nc(-c2cccnc2)cs1	cell-free assay				0.5 µM	remaining signal	103%
Cc1sc(C(=O)NC2COC2)cc1-n1cc(NC(=O)Nc2c(F)cccc2Cl)cn1	enzyme activity	inhibitor			10 µM	remaining activity	107%
Cn1c2c(c3ccc(Cl)c(Cl)c31)C(C#N)C1(CCCC1)NC2=O (stereo not shown)	thermal stability		DSF		10 µM	ΔTm	-0.2 °C
Nc1nc(Nc2ccccc2)sc1C(=O)c1c(F)cccc1F	enzyme activity	inhibitor			10 µM	remaining activity	72%
CCN1CCN(Cc2ccc(NC(=O)c3ccc(C)c(Oc4ccnc5[nH]ccc45)c3)cc2C(F)(F)F)CC1	target engagement in cells	inhibitor	chemoproteomics	A-375	50 nM	inhibition	-24.5%
COc1cc2ncnc(Nc3ccc(Oc4ccccc4)c(C)c3C)c2cc1OC	enzyme activity	inhibitor			1 µM	inhibition	0%
O=C1C(Cl)=C(N2C(=O)CCC2=O)C(=O)c2ccccc21	enzyme activity	inhibitor			0.5 µM	remaining activity	99.3%
FC(F)(F)Oc1cccc(-c2cnc3ccc(-c4ccncc4)nn23)c1	enzyme activity	inhibitor	radiometric		1 µM	activity vs control	105%
Cc1nc(Cc2cccc(C(F)(F)F)c2)sc1-c1ccc(C(N)=O)nc1	cell-free assay		competition with immobilised ligand		1 µM	remaining binding	96%
N#CC(=C(N)Sc1ccc(N)cc1)c1ccccc1C(F)(F)F	cell-free assay				0.5 µM	remaining signal	116%
CN1CCC2(CC1)NC(=O)c1c(c3ccc(Cl)c(Cl)c3n1C)C2C#N (racemic)	thermal stability		DSF		10 µM	ΔTm	0.3 °C
O=C(Nc1cnn(-c2csc(C(=O)NC3COC3)c2)c1)Nc1c(F)cccc1Cl	enzyme activity	inhibitor			5 µM	remaining activity	92.4%
Cn1c2c(c3ccccc31)C(C#N)C(C)(C)NC2=O (stereo not shown)	thermal stability		DSF		10 µM	ΔTm	-0.4 °C
Cc1cc(-n2nc(Cc3cc(F)cc(C(F)(F)F)c3)nc2C)ccc1C(N)=O	cell-free assay		competition with immobilised ligand		1 µM	remaining binding	100%
Cn1c2c(Cl)c(Cl)ccc2c2cc(N)[nH]c(=O)c21	thermal stability		DSF		10 µM	ΔTm	-0.4 °C
N#CC1(c2ccccn2)CCN(Cc2cc(C(=O)N3CCCC3)c(=O)n3ccccc23)CC1	cell-free assay		competition with immobilised ligand		1 µM	remaining binding	91%
